Data taken from ChEMBL document CHEMBL4190254, “Synthesis of sulfamoylbenzamide derivatives as HBV capsid assembly effector” (Eur J Med Chem, 2017).
The source made the active and inactive calls. The calls are words filed in the database; no cut-off is given here.

Key:
CCRF-CEM = test: Cytotoxicity against human CEM cells by CellTiter 96 non-radioactive cell proliferation colorimetric assay; format: cell-based; settings: ccrf-cem
Method in brief: (§1)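 A CellTiter 96 colorimetric cell proliferation read-out was used in primary human PBM cells, CEM, Vero and HepG2 cells. CC50 is the concentration that inhibits cell growth by 50%.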

Vero = test: Cytotoxicity against African green monkey Vero cells by CellTiter 96 non-radioactive cell proliferation colorimetric assay; format: cell-based; settings: chlorocebus sabaeus, vero; method in brief: as §1
Hepatitis B virus [1] = test: Antiviral activity against HBV infected in human HepAD38 cells assessed as reduction in viral replication by RT-PCR method; format: functional, organism-based
Method in brief: (§2)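 HBV DNA replication in HepAD38 cells was quantified by RT-PCR following an earlier published method, with data relative to the untreated control. EC50 (50% inhibition of HBV DNA replication) was derived by linear regression. Values are the mean ± SD of two or three replicates from 2 independent experiments.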

Hepatitis B virus [2] = test: Antiviral activity against HBV infected in human HepAD38 cells assessed as inhibition of viral replication at 10 uM by RT-PCR method relative to control; format: functional
Method in brief: (§3)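 HBV DNA replication in HepAD38 cells was quantified by RT-PCR following an earlier published method. Each compound was tested at a single 10 μM concentration. Results are % inhibition ± SD relative to the untreated control.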

PBMC = test: Cytotoxicity against human PBMC by CellTiter 96 non-radioactive cell proliferation colorimetric assay; format: cell-based; method in brief: as §1
HepG2 = test: Cytotoxicity against human HepG2 cells by CellTiter 96 non-radioactive cell proliferation colorimetric assay; format: cell-based; method in brief: as §1
Hepatitis B virus [3] = test: Inhibition of HBV capsid cp149 assembly expressed in Escherichia coli BL21 at 20 uM preincubated for 1 hr followed by NaCl stimulation measured after overnight incubation by uranyl acetate staining based electron microscopic method
Method in brief: (§4)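 Untagged HBV core residues 1–149 expressed in E. coli BL21 (1 mM IPTG, 16 °C overnight), purified as capsids, dissociated to dimers with 4 M urea in carbonate buffer pH 9.5; >95% pure. Dimers preincubated 1 hr with compound (20 μM), then capsid buffer added (final NaCl 300 mM, Cp149 monomer 10 μM); held 4 °C overnight; uranyl acetate negative-stain EM, single-blind.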

[4] = biological target: Core antigen (Hepatitis B virus) (UniProt Q03732); test: (§5) Inhibition of capsid in HBV infected in human HepAD38 cells assessed as reduction in tetracycline-induced cccDNA formation by measuring reduction in HBe antigen secretion after 14 days by ELISA; format: cell-based
Chain of Core antigen (Hepatitis B virus) (Q03732 as listed by the source): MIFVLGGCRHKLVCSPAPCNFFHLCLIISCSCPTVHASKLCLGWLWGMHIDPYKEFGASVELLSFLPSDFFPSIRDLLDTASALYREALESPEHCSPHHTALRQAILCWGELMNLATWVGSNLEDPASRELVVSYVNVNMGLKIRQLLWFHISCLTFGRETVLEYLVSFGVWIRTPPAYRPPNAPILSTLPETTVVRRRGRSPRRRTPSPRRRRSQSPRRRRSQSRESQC
Method in brief: (§6)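 HepAD38 cells, collagen-coated wells, DMEM/F12 with 10% heat-inactivated FBS. Tetracycline withdrawn 7 days to allow DNA synthesis and cccDNA formation; at day 7 tetracycline (0.3 μg/ml) plus compound re-added. Compound at 10 μM or 0.001–10 μM, medium and compound replenished every 5 days. Day-14 supernatant HBeAg by ELISA; EC50 by linear regression.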

Hepatitis B virus [5] = test: Antiviral activity against HBV infected in human HepAD38 cells assessed as reduction in extracellular viral DNA level by RT-PCR method; format: functional, organism-based; method in brief: as §2
Hepatitis B virus [6] = test: Antiviral activity against HBV infected in human HepAD38 cells assessed as reduction in intracellular viral DNA level by RT-PCR method; format: functional, organism-based; method in brief: as §2
Hepatitis B virus [7] = test: Antiviral activity against HBV infected in human HepAD38 cells assessed as reduction in intracellular viral DNA level at 10 uM by RT-PCR method relative to control; format: functional; parameters: scale not given: the % may be the effect or the level left
Method in brief: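 HepAD38 cells; intracellular HBV DNA quantified by RT-PCR, expressed relative to untreated control; single-point inhibition given as percent at 10 μM, mean ± SD of two or three replicates from 2 independent experiments.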

[8] = biological target: Core antigen (Hepatitis B virus) (UniProt Q03732); test: Inhibition of capsid in HBV infected in human HepAD38 cells assessed as reduction in cccDNA formation by measuring reduction in HBe antigen secretion at 10 uM after 14 days by ELISA relative to control; format: cell-based; method in brief: as §6
Core antigen = Core antigen (Hepatitis B virus, UniProt Q03732); test: as §5; format: cell-based; method in brief: as §6
Chain of Core antigen (Q03732 whole entry): as the sequence (Q03732 as listed by the source) above

Hepatitis B virus [9] = test: Antiviral activity against HBV infected in human HepAD38 cells assessed as reduction in extracellular viral DNA level at 10 uM by RT-PCR method relative to control; format: functional; parameters: scale not given: the % may be the effect or the level left; method in brief: as §3
[10] = biological target: Core antigen (Hepatitis B virus) (UniProt Q03732); test: Inhibition of capsid in HBV infected in human HepAD38 cells assessed as reduction in cccDNA formation by measuring reduction in HBe antigen secretion at 3 to 4 uM after 14 days by ELISA relative to control; format: cell-based; method in brief: as §6
Hepatitis B virus [11] = test: Inhibition of HBV capsid cp149 assembly expressed in Escherichia coli BL21 assessed as spherical capsid aggregation in to clusters at 20 uM preincubated for 1 hr followed by NaCl stimulation measured after overnight incubation by uranyl acetate staining based electron microscopic method; method in brief: as §4

Row | Structure (SMILES) | CC50 (CCRF-CEM) [µM] | CC50 (Vero) [µM] | EC50 (Hepatitis B virus [1]) [µM] | EC90 (Hepatitis B virus [1]) [µM] | inhibition at 10 µM (Hepatitis B virus [2]) [%] | CC50 (PBMC) [µM] | CC50 (HepG2) [µM] | inhibition (Hepatitis B virus [3]) | EC90 [4] [µM] | EC50 (Hepatitis B virus [5]) [µM] | EC90 (Hepatitis B virus [5]) [µM] | EC50 (Hepatitis B virus [6]) [µM] | EC90 (Hepatitis B virus [6]) [µM] | Activity (Hepatitis B virus [7]) [%] | inhibition [8] [%] | EC50 (Core antigen) [µM] | Activity (Hepatitis B virus [9]) [%] | inhibition [10] [%] | inhibition (Hepatitis B virus [11])
1 | CN(C1CCCC1)S(=O)(=O)c1ccc(F)c(C(=O)Nc2ccc(F)c(F)c2)c1 | 14.5 | 18.3 | 7.7 | ≥ 10 | 87 | 25.8 | 48.6 | – | – | – | – | – | – | – | – | – | – | – | –
2 | O=C(Nc1ccc(F)c(F)c1)c1cc(S(=O)(=O)NOC2CCCC2)ccc1F | 6.4 | 5.8 | 2.7 | > 10 | 82 | 13 | 26.4 | – | – | – | – | – | – | – | – | – | – | – | –
3 | CN(C)S(=O)(=O)NS(=O)(=O)c1ccc(F)c(C(=O)Nc2ccc(F)c(F)c2)c1 | > 100 | > 100 | > 10 | – | – | > 100 | > 100 | – | – | – | – | – | – | – | – | – | – | – | –
4 | CC(C)(NC(=O)c1cccc(S(=O)(=O)NC2CCCC2)c1)c1ccc(F)c(F)c1 | 64 | 84.3 | > 10 | – | – | > 100 | > 100 | inactive | – | – | – | – | – | – | – | – | – | – | –
5 | CCOC(=O)C1=C(CN2CCOCC2)NC(c2nccs2)=NC1c1ccc(F)cc1Br (stereo not drawn) | – | – | – | – | – | – | – | – | 1.9 | 0.2 | 1 | < 0.01 | 0.05 | 82 | – | – | – | – | –
6 | CC(NS(=O)(=O)c1ccc(F)c(C(=O)Nc2ccc(F)c(F)c2)c1)c1ccccc1 (stereo not drawn) | 3.6 | 68 | 7.7 | 9.3 | – | > 100 | > 100 | – | – | – | – | – | – | – | – | – | – | – | –
7 | O=C(Nc1ccc(F)c(F)c1)c1cc(S(=O)(=O)N2CC(F)(F)C(F)(F)C2)ccc1F | ≤ 1 | 9 | 9.2 | > 10 | 59 | > 100 | > 100 | – | – | – | – | – | – | – | – | – | – | – | –
8 | CS(=O)(=O)NS(=O)(=O)c1ccc(F)c(C(=O)Nc2ccc(F)c(F)c2)c1 | > 100 | > 100 | > 10 | – | – | > 100 | > 100 | – | – | – | – | – | – | – | – | – | – | – | –
9 | O=C1c2cc(S(=O)(=O)NC3CCCC3)ccc2CCCN1c1ccc(F)c(F)c1 | 50.6 | > 100 | > 10 | – | – | > 100 | > 100 | – | – | – | – | – | – | – | – | – | – | – | –
10 | O=C(Nc1ccc(F)c(F)c1)c1cc(NS(=O)(=O)C2CC2)ccc1F | 11.8 | 30.7 | 6.9 | > 10 | – | 39.2 | 61.8 | – | > 10 | 6.9 | > 10 | 0.8 | 8.1 | – | 61 | 5.5 | 76 | – | –
11 | O=C(Nc1ccc(F)c(F)c1)c1cc(S(=O)(=O)N2CC(F)(F)C2)ccc1F | 3.7 | 14.7 | 1.2 | 6.3 | – | 69.1 | 27 | – | 3.2 | 1.2 | 6.3 | 0.9 | 9.7 | – | – | 1 | – | 90 | Active
12 | CC(C)(NS(=O)(=O)c1ccc(F)c(C(=O)Nc2ccc(F)c(F)c2)c1)c1ccccc1 | 3.8 | 39.4 | 6.8 | 9.6 | – | > 100 | 88.2 | – | – | – | – | – | – | – | – | – | – | – | –
13 | O=C(Nc1ccc(F)c(F)c1)c1cc(NS(=O)(=O)C2CCCC2)ccc1F | 54.2 | 29.1 | 2.1 | 9.5 | – | > 100 | > 100 | – | > 10 | 2.1 | 9.5 | 0.3 | 3.6 | – | 66 | 6 | – | – | –
14 | O=C(Nc1ccc(F)c(F)c1)c1cc(S(=O)(=O)N2CCC3CCCCC32)ccc1F (stereo not drawn) | 22.9 | 30.7 | 4.6 | 10 | – | > 100 | > 100 | – | – | – | – | – | – | – | – | – | – | – | –
15 | O=C(Nc1ccc(F)c(F)c1)c1cc(S(=O)(=O)NC2CC2)ccc1F | 13.6 | 79.2 | 3.2 | 8.9 | – | 30.1 | 62.3 | – | – | – | – | – | – | – | – | – | – | – | –
